From ChEMBL document CHEMBL3580657, “Design and Evaluation of 3-(Benzylthio)benzamide Derivatives as Potent and Selective SIRT2 Inhibitors” (ACS Med Chem Lett, 2015)
Activity calls are given as the source filed them. The rule behind the calls is not given here.

Columns and labels:
[1] = molecular target: T1, NAD-dependent protein deacetylase sirtuin-2 (Homo sapiens, UniProt Q8IXJ6); assay: Inhibition of SIRT2 (unknown origin) by Flour-de-Lys fluorescent biochemical assay
T1 sequence (Q8IXJ6 whole entry): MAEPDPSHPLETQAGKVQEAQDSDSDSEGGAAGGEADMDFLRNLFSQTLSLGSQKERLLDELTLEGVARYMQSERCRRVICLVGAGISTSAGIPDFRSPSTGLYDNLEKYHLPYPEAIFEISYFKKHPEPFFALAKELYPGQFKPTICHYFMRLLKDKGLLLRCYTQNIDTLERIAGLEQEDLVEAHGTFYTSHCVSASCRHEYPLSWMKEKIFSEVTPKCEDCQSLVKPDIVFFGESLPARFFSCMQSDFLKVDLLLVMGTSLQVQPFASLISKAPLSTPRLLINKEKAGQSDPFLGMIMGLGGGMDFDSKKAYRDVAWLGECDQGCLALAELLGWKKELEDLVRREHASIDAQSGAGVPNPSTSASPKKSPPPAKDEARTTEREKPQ

[2] = molecular target: T2, NAD-dependent protein deacetylase sirtuin-2 (Homo sapiens) (UniProt Q8IXJ6); assay: Inhibition of SIRT2 (unknown origin) at 10 uM by Flour-de-Lys fluorescent biochemical assay
T2 sequence (whole entry): T1 sequence (Q8IXJ6 whole entry)
Procedure, shortened: (§1)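 Biochemical sirtuin deacetylation assays (SIRT1, SIRT2, SIRT3) run as in earlier work. Single 10 μM dose in triplicate. Primary screen was SIRT2, with SIRT1 and SIRT3 as counter-screens. A reference compound was included with each assay.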

[3] = molecular target: T3, NAD-dependent protein deacetylase sirtuin-2 (Rattus norvegicus) (UniProt Q5RJQ4); assay: Inhibition of SIRT2 in rat ST14A cells assessed as increase in alpha-tubulin K40 acetylation at 25 uM incubated for 6 hrs by SDS-PAGE and Western blotting method; assay type: cell-based
T3 sequence (whole entry): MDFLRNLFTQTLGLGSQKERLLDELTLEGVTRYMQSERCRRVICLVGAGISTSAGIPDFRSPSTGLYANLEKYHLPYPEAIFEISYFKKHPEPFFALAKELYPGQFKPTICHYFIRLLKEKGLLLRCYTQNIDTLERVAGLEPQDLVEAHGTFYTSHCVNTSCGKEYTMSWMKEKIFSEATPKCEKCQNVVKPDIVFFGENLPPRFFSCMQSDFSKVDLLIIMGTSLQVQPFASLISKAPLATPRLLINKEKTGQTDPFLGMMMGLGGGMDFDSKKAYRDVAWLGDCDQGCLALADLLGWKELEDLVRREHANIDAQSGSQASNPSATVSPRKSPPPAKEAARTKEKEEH
Procedure, shortened: (§2)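 Cells were treated with compound for 6 h across 0.5–50 μM. Extracts were resolved by SDS-PAGE and immunoblotted with an antibody to acetyl-K40 α-tubulin, with GAPDH as loading control. In ST14A, signal was normalized to GAPDH and quantified from blots.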

[4] = molecular target: T4, NAD-dependent protein deacetylase sirtuin-1 (Homo sapiens) (UniProt Q96EB6); assay: Inhibition of SIRT1 (unknown origin) at 10 uM by Flour-de-Lys fluorescent biochemical assay; procedure, shortened: as §1
T4 sequence (whole entry): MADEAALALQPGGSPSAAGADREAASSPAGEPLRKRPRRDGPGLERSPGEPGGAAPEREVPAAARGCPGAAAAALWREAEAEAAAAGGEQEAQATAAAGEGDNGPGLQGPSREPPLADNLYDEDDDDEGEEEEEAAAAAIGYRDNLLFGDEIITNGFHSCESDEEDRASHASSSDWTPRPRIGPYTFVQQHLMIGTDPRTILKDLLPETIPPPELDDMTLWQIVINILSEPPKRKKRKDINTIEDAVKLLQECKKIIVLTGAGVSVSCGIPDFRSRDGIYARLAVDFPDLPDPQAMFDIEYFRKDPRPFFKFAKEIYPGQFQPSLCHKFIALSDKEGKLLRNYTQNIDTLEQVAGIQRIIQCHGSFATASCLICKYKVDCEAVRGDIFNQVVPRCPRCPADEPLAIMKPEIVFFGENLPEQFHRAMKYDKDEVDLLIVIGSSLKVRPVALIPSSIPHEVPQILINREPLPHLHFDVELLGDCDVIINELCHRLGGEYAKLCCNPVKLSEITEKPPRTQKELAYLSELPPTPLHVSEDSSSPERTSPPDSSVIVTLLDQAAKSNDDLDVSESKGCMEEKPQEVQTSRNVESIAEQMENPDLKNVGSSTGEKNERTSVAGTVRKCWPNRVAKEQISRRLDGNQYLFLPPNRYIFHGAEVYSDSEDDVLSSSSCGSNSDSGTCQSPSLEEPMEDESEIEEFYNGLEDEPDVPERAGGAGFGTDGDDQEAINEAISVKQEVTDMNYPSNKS

[5] = Toxicity in rat PC12 cells expressing inducible HD103Q-EGFP fusion fragment of huntingtin mutant assessed as effect on cell density at 5 uM by phase contrast microscopy; assay type: cell-based; details: pc-12, 5 µM
[6] = molecular target: T3, NAD-dependent protein deacetylase sirtuin-2 (Rattus norvegicus); assay: Inhibition of SIRT2 in rat PC12 cells expressing inducible HD103Q-EGFP fusion fragment of huntingtin mutant assessed as reduction in number and size of fluorescent polyQ inclusions at 5 uM treated simultaneously with 2.5 uM ecdysone-inducible gene inducer muristerone A for 24 hrs by fluorescence microscopy; assay type: cell-based; details: PC-12
Procedure, shortened: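 PC12 cells carrying inducible HD103Q-EGFP huntingtin fragment were induced with 2.5 μM muristerone A for 24 h, simultaneous with compound at 25, 10 or 5 μM. PolyQ aggregation was scored by epifluorescence microscopy as number and size of fluorescent inclusions.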

[7] = molecular target: T5, NAD-dependent protein deacetylase sirtuin-3, mitochondrial (Homo sapiens) (UniProt Q9NTG7); assay: Inhibition of SIRT3 (unknown origin) at 10 uM by Flour-de-Lys fluorescent biochemical assay; procedure, shortened: as §1
T5 sequence (whole entry): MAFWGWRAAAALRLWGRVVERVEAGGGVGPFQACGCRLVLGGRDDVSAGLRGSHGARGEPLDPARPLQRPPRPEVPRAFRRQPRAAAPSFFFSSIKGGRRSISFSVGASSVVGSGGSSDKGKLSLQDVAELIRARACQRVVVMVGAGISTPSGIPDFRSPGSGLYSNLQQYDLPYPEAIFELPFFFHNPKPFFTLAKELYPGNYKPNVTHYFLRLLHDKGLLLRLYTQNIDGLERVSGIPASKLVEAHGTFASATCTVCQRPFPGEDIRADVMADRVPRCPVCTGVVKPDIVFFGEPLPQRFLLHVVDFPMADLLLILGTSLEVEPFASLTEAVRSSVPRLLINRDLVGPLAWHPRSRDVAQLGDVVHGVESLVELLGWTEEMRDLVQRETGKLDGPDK

[8] = molecular target: T3, NAD-dependent protein deacetylase sirtuin-2 (Rattus norvegicus); assay: Inhibition of SIRT2 in rat ST14A cells assessed as increase in alpha-tubulin K40 acetylation at 0.5 to 50 uM incubated for 6 hrs by SDS-PAGE and Western blotting method; assay type: cell-based; procedure, shortened: as §2

Row | Structure (SMILES) | inhibition [2] | IC50 ([1]; read-out: IC50) | inhibition [4] | inhibition [7] | further results
1 | N#Cc1ccc(NC(=O)c2cccc(S(=O)(=O)Nc3ccc(Cl)cn3)c2)cc1 | – | – | – | – | IC50 [1]: Not Active
2 | COc1ccc(C[S+]([O-])c2cccc(C(=O)Nc3ccc(C#N)cc3)c2)cc1 (stereo not drawn) | 21% | – | – | – | –
3 | O=C(Nc1ccc(Cl)cc1)c1cccc(S(=O)(=O)Cc2ccc(Cl)cc2)c1 | 0% | – | – | – | –
4 | CSc1ccc(CSc2cccc(C(=O)Nc3ccc(C#N)cc3)c2)cc1 | 83% | 2.4 µM | 3% | 0% | inhibition [3]: Active; Activity [5]: Non-toxic; inhibition [6]: Active
5 | C[S+]([O-])c1ccc(NC(=O)c2cccc(SCc3ccc(Cl)cc3)c2)cc1 (stereo not drawn) | 60% | 8.4 µM | 10% | 8% | inhibition [8]: Dose-dependent effect
6 | O=C(Nc1ccc(Cl)cn1)c1cccc(S(=O)(=O)Cc2ccc(Cl)cc2)c1 | 2% | – | – | – | –
7 | N#Cc1ccc(NC(=O)c2cccc([S+]([O-])Cc3ccc(Cl)cc3)c2)cc1 (stereo not drawn) | 47% | 7.1 µM | 12% | 11% | –
8 | CS(=O)(=O)c1ccc(NC(=O)c2cccc([S+]([O-])Cc3ccc(Cl)cc3)c2)cc1 (stereo not drawn) | 18% | – | – | – | –
9 | O=C(Nc1ccc(Cl)nn1)c1cccc(S(=O)(=O)Cc2ccc(Cl)cc2)c1 | 0% | – | – | – | –
10 | CS(=O)(=O)c1ccc(NC(=O)c2cccc(S(=O)(=O)Cc3ccc(Cl)cc3)c2)cc1 | 17% | – | – | – | –
11 | COc1ccc(CS(=O)(=O)c2cccc(C(=O)Nc3ccc(C#N)cc3)c2)cc1 | 50% | 6.7 µM | 3% | 0% | –
12 | C[S+]([O-])c1ccc(NC(=O)c2cccc([S+]([O-])Cc3ccc(Cl)cc3)c2)cc1 (stereo not drawn) | 24% | – | – | – | –
13 | CC(=O)c1ccc(NC(=O)c2cccc(S(=O)(=O)Cc3ccc(Cl)cc3)c2)cc1 | 23% | – | – | – | –
14 | N#Cc1ccc(NC(=O)c2cccc(SCc3ccc(Cl)cc3)c2)cc1 | 81% | 2.9 µM | 8% | 0% | –
15 | O=C(Nc1ccc(Br)cc1)c1cccc(S(=O)(=O)Cc2ccc(Cl)cc2)c1 | 0% | – | – | – | –
16 | N#Cc1ccc(NC(=O)c2cccc(S(=O)(=O)Cc3ccc(Cl)cc3)c2)cc1 | 40% | 4.7 µM | 0% | 0% | –
